Calls of active or inactive are those of the source. The rule behind the calls is not given here.
Tests used:
[1] = Cytotoxicity against HFF assessed as inhibition of cell viability after 3 days by trypan blue exclusion assay; type: cell-based; conditions: human, HFF cells
[2] = Selectivity index, ratio of CC50 for HFF to EC50 for Human cytomegalovirus Towne infected in human foreskin fibroblasts
Procedure, shortened: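 SI calculated as CC50/EC50. CC50 from MTT assay in uninfected HFFs. EC50 from pp28-luciferase HCMV Towne inhibition in infected HFFs.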

Human betaherpesvirus 5 [3] = assay: Antiviral activity against Human cytomegalovirus Towne infected in HFF assessed as inhibition of viral replication by measuring pp28 expression at 72 hrs post-infection by luciferase assay; type: functional, organism-based; conditions: Human betaherpesvirus 5, Towne
Procedure, shortened: (§1)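 HFFs infected with pp28-luciferase reporter HCMV at MOI 1 pfu/cell and treated across a concentration range. Luciferase activity read in cell lysates at 72 hpi. Triplicates in three independent experiments, mean ± SD. EC50 taken from dose-response curves.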

[4] = Cytotoxicity against HFF assessed as inhibition of cell viability after 3 days by MTT assay; type: cell-based; conditions: human, HFF cells
Procedure, shortened: (§2)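 Uninfected HFFs exposed to a concentration range at 37 °C for 3 days. MTT (5 mg/mL stock in PBS) added for 3 h at 37 °C. Formazan dissolved in DMSO and absorbance read. Triplicates in three independent experiments, mean ± SD. CC50 from dose-response curves.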

HFF [5] = assay: Cell cycle arrest in HFF infected with HCMV assessed as accumulation at G0/1 phase after 24 hrs by propidium iodide staining based flow cytometry; type: ADME; conditions: human
Procedure, shortened: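 HFFs serum-starved for 48 h, released, infected with Towne HCMV and treated with compound for 24 h. Cells trypsinized, permeabilized at −20 °C for 12 h, stained with propidium iodide and analysed by flow cytometry. Controls: serum-containing medium and GCV.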

HFF [6] = assay: Effect on mimosine-induced cell cycle arrest in HFF infected with HCMV assessed as accumulation at G0/1 phase treated for 1 day after incubation with mid-G1 inhibitor mimosine for 48 hrs by propidium iodide staining based flow cytometry; type: ADME; conditions: human, 24 h
Procedure, shortened: (§3)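 HFFs pretreated 48 h with mimosine or lovastatin, washed and released, then HCMV-infected and treated 24 h (1 day) with compound. Trypsinized, permeabilized at −20 °C for 12 h, stained with propidium iodide and analysed by flow cytometry.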

HFF [7] = assay: Effect on lovastatin-induced cell cycle arrest in HFF infected with HCMV assessed as accumulation at G0/1 phase treated for 24 hrs after incubation with early G1 inhibitor lovastatin for 48 hrs by propidium iodide staining based flow cytometry; type: ADME; conditions: human; procedure, shortened: as §3
[8] = Cytotoxicity against HFF assessed as inhibition of cell proliferation at 0.1 uM after 3 days by MTT assay; type: cell-based; conditions: human, HFF cells; procedure, shortened: as §2
Human betaherpesvirus 5 [9] = assay: Antiviral activity against Human cytomegalovirus Towne infected in HFF assessed as inhibition of viral replication by measuring pp28 expression at 50 nM at 72 hrs post-infection by luciferase assay; type: functional, organism-based; procedure, shortened: as §1
Human betaherpesvirus 5 [10] = assay: Antiviral activity against Human cytomegalovirus Towne infected in HFF assessed as decrease in virus DNA yield at 50 nM measured 96 hrs post-infection by real-time PCR analysis; type: functional, organism-based
Procedure, shortened: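 HFFs infected with HCMV Towne at MOI 1 pfu/cell and treated for 4 days. Supernatants collected and viral DNA yield quantified by real-time PCR. Triplicate determinations in three independent experiments, reported as mean ± SD.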

Human betaherpesvirus 5 [11] = assay: Antiviral activity against Human cytomegalovirus TB40 infected in HFF assessed as inhibition of viral replication at 50 nM after 3 days by GFP-based fluorescence analysis; type: functional, organism-based
Procedure, shortened: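 Human foreskin fibroblasts (HFFs) infected with HCMV-TB40 (GFP-expressing) at MOI 1 pfu/cell, then treated with compound for 3 days. Read-out: GFP fluorescence, with a bright-field image for comparison.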

Human betaherpesvirus 5 [12] = assay: Antiviral activity against Human cytomegalovirus Towne infected in HFF assessed as plaque reduction at 50 nM measured 8 days post-infection; type: functional, organism-based
Procedure, shortened: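 Plaque reduction assay with HCMV Towne in HFFs, read at 8 days postinfection. Triplicate determinations in three independent experiments, mean ± SD.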

| SMILES | CC50 at 72 h [1] [µM] | Ratio CC50/EC50 [2] | EC50 (Human betaherpesvirus 5 [3]) [µM] | CC50 at 72 h [4] [µM] | Activity (HFF [5]) | Activity (HFF [6]) | Activity (HFF [7]) | inhibition at 72 h, 0.1 µM [8] [%] | inhibition (Human betaherpesvirus 5 [9]) | inhibition (Human betaherpesvirus 5 [10]) | inhibition (Human betaherpesvirus 5 [11]) | inhibition (Human betaherpesvirus 5 [12]) |
| --- | --- | --- | --- | --- | --- | --- | --- | --- | --- | --- | --- | --- |
| C[C@H]1O[C@H](O[C@H]2CC[C@@]3(C)[C@H](CC[C@@H]4[C@@H]3CC[C@]3(C)[C@@H](C5=CC(=O)OC5)CC[C@]43O)C2)[C@@H](O)[C@@H](O)[C@@H]1O | 3.7 | 86 | 0.0266 | 2.3 |  |  |  |  |  |  |  |  |
| C[C@H]1O[C@H](O[C@H]2CC[C@@]3(C)[C@H](CC[C@@H]4[C@@H]3CC[C@]3(C)[C@@H](C5=CC(=O)OC5)CC[C@]43O)C2)CC[C@@H]1O[C@@H]1CC[C@H](O)[C@@H](C)O1 | 1 | 15 | 0.79 | 12.1 |  |  |  |  |  |  |  |  |
| C[C@@H]1O[C@@H](O[C@@H]2[C@@H](O)[C@@H](O)[C@H](O[C@@H]3[C@@H](O)[C@@H](O)[C@H](O[C@H]4CC[C@@]5(C)[C@H](CC[C@@H]6[C@@H]5CC[C@]5(C)[C@@H](C7=CC(=O)OC7)CC[C@]65O)C4)O[C@H]3C)O[C@H]2C)[C@H](O)[C@H](O)[C@H]1O | 11 | 30 | 0.232 | 7 |  |  |  |  |  |  |  |  |
| C[C@H]1O[C@H](O[C@H]2CC[C@@]3(C)[C@H](CC[C@@H]4[C@@H]3CC[C@]3(C)[C@@H](C5=CC(=O)OC5)CC[C@]43O)C2)CC[C@@H]1O[C@@H]1CC[C@H](O[C@@H]2CC[C@H](O)[C@@H](C)O2)[C@@H](C)O1 | 19 | 7 | 2.08 | 15 |  |  |  |  |  |  |  |  |
| C[C@]12CC[C@H](O[C@@H]3O[C@@H](CO)[C@H](O)[C@@H](O)[C@H]3O)C[C@H]1CC[C@@H]1[C@@H]2CC[C@]2(C)[C@@H](C3=CC(=O)OC3)CC[C@]12O | 1.9 | 127 | 0.0073 | 0.9 |  |  |  |  |  |  |  |  |
| C[C@@H]1O[C@@H](O[C@H]2CC[C@@]3(C)[C@H](CC[C@@H]4[C@@H]3CC[C@]3(C)[C@@H](C5=CC(=O)OC5)CC[C@]43O)C2)[C@H](O)[C@H](O)[C@H]1O | 2 | 139 | 0.0048 | 0.7 |  |  |  |  |  |  |  |  |
| C[C@@H]1O[C@@H](O[C@@H]2CC[C@H](O[C@H]3CC[C@@]4(C)[C@H](CC[C@@H]5[C@@H]4CC[C@]4(C)[C@@H](C6=CC(=O)OC6)CC[C@]54O)C3)O[C@H]2C)CC[C@H]1O | 7 | 76 | 0.0148 | 1.1 |  |  |  |  |  |  |  |  |
| C[C@H]1O[C@H](O[C@H]2CC[C@@]3(C)[C@H](CC[C@@H]4[C@@H]3CC[C@]3(C)[C@@H](C5=CC(=O)OC5)CC[C@]43O)C2)CC[C@@H]1O | 4 | 29 | 0.0375 | 1.1 |  |  |  |  |  |  |  |  |
| C[C@@H]1O[C@@H](O[C@H]2C[C@@H](O)[C@]3(CO)[C@H]4[C@H](O)C[C@]5(C)[C@@H](C6=CC(=O)OC6)CC[C@]5(O)[C@@H]4CC[C@]3(O)C2)[C@H](O)[C@H](O)[C@H]1O [OUABAIN] |  |  |  |  | Active | Not Active | Not Active |  |  |  |  |  |
| C[C@@H]1O[C@@H](O[C@@H]2[C@@H](O)[C@@H](O)[C@H](O[C@H]3CC[C@@]4(C)[C@H](CC[C@@H]5[C@@H]4CC[C@]4(C)[C@@H](C6=CC(=O)OC6)CC[C@]54O)C3)O[C@H]2C)[C@H](O)[C@H](O)[C@H]1O | 6 | 41 | 0.0367 | 1.5 |  |  |  |  |  |  |  |  |
| C[C@@H]1O[C@@H](O[C@@H]2CC[C@H](O[C@@H]3CC[C@H](O[C@H]4CC[C@@]5(C)[C@H](CC[C@@H]6[C@@H]5CC[C@]5(C)[C@@H](C7=CC(=O)OC7)CC[C@]65O)C4)O[C@H]3C)O[C@H]2C)CC[C@H]1O | 9 | 21 | 0.113 | 2.4 |  |  |  |  |  |  |  |  |
| C[C@H]1O[C@H](O[C@H]2[C@H](O)[C@H](O)[C@@H](O[C@H]3CC[C@@]4(C)[C@H](CC[C@@H]5[C@@H]4CC[C@]4(C)[C@@H](C6=CC(=O)OC6)CC[C@]54O)C3)O[C@@H]2C)[C@@H](O)[C@@H](O)[C@@H]1O | 10 | 32 | 0.209 | 6.7 |  |  |  |  |  |  |  |  |
| C[C@H]1O[C@H](O[C@H]2[C@H](O)[C@H](O)[C@@H](O[C@H]3[C@H](O)[C@H](O)[C@@H](O[C@H]4CC[C@@]5(C)[C@H](CC[C@@H]6[C@@H]5CC[C@]5(C)[C@@H](C7=CC(=O)OC7)CC[C@]65O)C4)O[C@@H]3C)O[C@@H]2C)[C@@H](O)[C@@H](O)[C@@H]1O | 16 | 31 | 0.32 | 10 |  |  |  |  |  |  |  |  |
| C[C@H]1O[C@@H](O[C@H]2[C@@H](O)C[C@H](O[C@H]3[C@@H](O)C[C@H](O[C@H]4CC[C@@]5(C)[C@H](CC[C@@H]6[C@@H]5CC[C@]5(C)[C@@H](C7=CC(=O)OC7)CC[C@]65O)C4)O[C@@H]3C)O[C@@H]2C)C[C@H](O)[C@@H]1O [DIGITOXIN] | 6 | 120 | 0.0233 | 2.8 | Active | Not Active | Not Active | 50 | Active | Active | Active | Active |
| C[C@@H]1O[C@@H](O[C@H]2CC[C@@]3(C)[C@H](CC[C@@H]4[C@@H]3CC[C@]3(C)[C@@H](C5=CC(=O)OC5)CC[C@]43O)C2)CC[C@H]1O [RAMNODIGIN] | 4 | 174 | 0.0038 | 0.7 |  |  |  | 50 |  |  |  |  |

— ChEMBL document CHEMBL3259699, “Digitoxin analogues with improved anticytomegalovirus activity” (ACS Med Chem Lett, 2014)
